{"source": "ChEMBL document CHEMBL4219056", "about": "(Bioorg Med Chem, 2018)", "key": {"Mus musculus [1]": {"tested_on": "Mus musculus", "assay": "Antidiabetic activity in ICR mouse assessed as reduction in blood glucose AUC (0 to 120 mins) at 40 mg/kg, po dosed 30 minutes prior to glucose challenge by OGTT relative to control", "format": "functional", "in_short": "(§1)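 Fasting male ICR mice (10 weeks, 18-22 g) got a single oral dose in 0.5% carboxymethyl cellulose. Oral glucose (30% solution, 3 g/kg) followed 30 min later. Blood glucose was sampled at -30, 0, 15, 30, 60 and 120 min.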"}, "[2]": {"molecular_target": "Free fatty acid receptor 1 (Homo sapiens, UniProt O14842)", "sequence (O14842 whole entry)": "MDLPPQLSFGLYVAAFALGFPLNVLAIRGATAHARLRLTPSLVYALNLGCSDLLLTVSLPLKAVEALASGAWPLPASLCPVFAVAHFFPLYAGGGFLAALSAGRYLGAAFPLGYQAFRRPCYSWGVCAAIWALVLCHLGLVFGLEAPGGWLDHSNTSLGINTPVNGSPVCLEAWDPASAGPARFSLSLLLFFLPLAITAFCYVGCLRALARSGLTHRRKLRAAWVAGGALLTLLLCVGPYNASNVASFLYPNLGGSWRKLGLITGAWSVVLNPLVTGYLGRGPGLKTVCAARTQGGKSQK", "assay": "Agonist activity at human FFA1 expressed in CHO cells assessed as increase in intracellular Ca2+ flux by Fluo-4 dye based FLIPR assay", "format": "functional, cell-based", "in_short": "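Stable human FFA1 CHO cells were seeded at 15 K cells/well and held 16 h at 37 °C in 5% CO2, then washed with HBSS. Ca2+ flux was read after graded compound addition. Response was scaled between vehicle and 10 µM γ-linolenic acid. EC50 is the mean of three independent determinations.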"}, "[3]": {"assay": "Lipophilicity, log D of the compound at 100 uM at pH 7.4 after 24 hrs by HPLC method", "format": "physicochemical", "settings": "buffer", "in_short": "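Shake-flask method: 10 mM DMSO stock was added to equal volumes of 0.01 M phosphate buffer pH 7.4 and 1-octanol, giving 100 µM final. Vials were shaken 24 h at 700 rpm, then left 1 h to separate. The octanol phase was diluted ×10 and both phases were run on HPLC. Injections were in duplicate; three independent experiments were run.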"}, "[4]": {"assay": "Cmax in fasted Sprague-Dawley rat at 3 mg/kg, po administered as single dose by LC-PDA-MS/MS analysis", "format": "ADME, organism-based", "design": "dose 3 mg/kg, route oral", "settings": "in vivo", "in_short": "(§2)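 Male SD rats (8 weeks, 180-200 g) were fasted 12 h and dosed once orally at 3 mg/kg, suspended in 0.5% methylcellulose, n = 4 per group. Tail-vein blood was drawn at 5, 15, 30 and 45 min and at 1, 2, 4, 6, 8, 12, 18 and 24 h. Plasma was stored at -20 °C. Methanol precipitation with internal standard preceded LC-PDA-MS/MS. Values are mean ± SD.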"}, "[5]": {"assay": "AUC (0 to 24 hrs) in fasted Sprague-Dawley rat at 3 mg/kg, po administered as single dose by LC-PDA-MS/MS analysis", "format": "ADME, organism-based", "design": "dose 3 mg/kg, time < 24 hr, route oral", "settings": "in vivo", "in_short": "as §2"}, "[6]": {"assay": "Plasma clearance in fasted Sprague-Dawley rat at 3 mg/kg, po administered as single dose measured up to 24 hrs by LC-PDA-MS/MS analysis", "format": "ADME, organism-based", "in_short": "as §2"}, "[7]": {"assay": "Half life in fasted Sprague-Dawley rat at 3 mg/kg, po administered as single dose by LC-PDA-MS/MS analysis", "format": "ADME, organism-based", "settings": "in vivo", "in_short": "as §2"}, "Mus musculus [8]": {"tested_on": "Mus musculus", "assay": "Antidiabetic activity in ICR mouse assessed as reduction in blood glucose AUC (0 to 120 mins) at 20 mg/kg, po dosed 30 minutes prior to glucose challenge by OGTT relative to control", "format": "functional", "design": "scale not given: the % may be the effect or the level left", "in_short": "as §1"}}, "note": "Calls of active or inactive are those of the source. No cut-off for these calls is given here.", "data": [{"smiles": "Cc1noc(C)c1-c1cc(COc2ccc3c(c2)OCC3CC(=O)O)ccc1Cl", "note": "(stereo unspecified)", "values": [{"measurement": "Activity", "setting": "Mus musculus [1]", "value": "Active"}, {"measurement": "EC50", "setting": "[2]", "value": 18.6, "unit": "nM"}, {"measurement": "logD at 24 h, 100 µM", "setting": "[3]", "value": 1.96}]}, {"smiles": "Cc1noc(C)c1-c1cccc(COc2ccc(CCC(=O)O)cc2)c1", "values": [{"measurement": "Activity", "setting": "Mus musculus [1]; tested as the 2H-labelled form", "value": "Active"}]}, {"smiles": "Cc1ccsc1-c1cccc(COc2ccc3c(c2)OCC3CC(=O)O)c1", "note": "(stereo unspecified)", "values": [{"measurement": "EC50", "setting": "[2]", "value": 157, "unit": "nM"}]}, {"smiles": "Cc1noc(C)c1-c1ccc(Cl)c(COc2ccc3c(c2)OCC3CC(=O)O)c1", "note": "(stereo unspecified)", "values": [{"measurement": "Activity", "setting": "Mus musculus [1]", "value": "Active"}, {"measurement": "EC50", "setting": "[2]", "value": 39.7, "unit": "nM"}, {"measurement": "logD at 24 h, 100 µM", "setting": "[3]", "value": 2.13}]}, {"smiles": "Cc1noc(C)c1-c1cc(COc2ccc3c(c2)OC[C@H]3CC(=O)O)ccc1Cl", "values": [{"measurement": "Cmax", "setting": "[4]", "value": 14100, "unit": "ng/mL"}, {"measurement": "Activity", "setting": "Mus musculus [1]", "value": 26.2, "unit": "%"}, {"measurement": "AUC(0-t) at 24 h", "setting": "[5]", "value": 142, "unit": "µg·h/mL"}, {"measurement": "CL/F", "setting": "[6]", "value": 0.308, "unit": "mL/min/kg"}, {"measurement": "half-life", "setting": "[7]", "value": 4.65, "unit": "h"}, {"measurement": "EC50", "setting": "[2]", "value": 7.9, "unit": "nM"}, {"measurement": "logD at 24 h, 100 µM", "setting": "[3]", "value": 1.93}]}, {"smiles": "Cc1cc(OCCCS(C)(=O)=O)cc(C)c1-c1cccc(COc2ccc3c(c2)OC[C@H]3CC(=O)O)c1", "values": [{"measurement": "Cmax", "setting": "[4]", "value": 6460, "unit": "ng/mL"}, {"measurement": "AUC(0-t) at 24 h", "setting": "[5]", "value": 79.5, "unit": "µg·h/mL"}, {"measurement": "CL/F", "setting": "[6]", "value": 0.618, "unit": "mL/min/kg"}, {"measurement": "half-life", "setting": "[7]", "value": 4.29, "unit": "h"}, {"measurement": "Activity", "setting": "Mus musculus [8]", "value": 37.5, "unit": "%"}]}, {"smiles": "Cc1ccc(C)n1-c1cccc(COc2ccc3c(c2)OCC3CC(=O)O)c1", "note": "(stereo unspecified)", "values": [{"measurement": "EC50", "setting": "[2]", "value": 53.6, "unit": "nM"}, {"measurement": "logD at 24 h, 100 µM", "setting": "[3]", "value": 3.95}]}, {"smiles": "[2H]C([2H])(Cc1ccc(OCc2cccc(-c3c(C)noc3C)c2)cc1)C(=O)O", "values": [{"measurement": "EC50", "setting": "[2]", "value": 38.4, "unit": "nM"}, {"measurement": "logD at 24 h, 100 µM", "setting": "[3]", "value": 1.83}]}, {"smiles": "Cc1nn(C)c(C)c1-c1cccc(COc2ccc3c(c2)OCC3CC(=O)O)c1", "note": "(stereo unspecified)", "values": [{"measurement": "EC50", "setting": "[2]", "value": 104, "unit": "nM"}]}, {"smiles": "Cc1noc(C)c1-c1cccc(COc2ccc3c(c2)OCC3CC(=O)O)c1", "note": "(stereo unspecified)", "values": [{"measurement": "Activity", "setting": "Mus musculus [1]", "value": "Active"}, {"measurement": "EC50", "setting": "[2]", "value": 27.5, "unit": "nM"}, {"measurement": "logD at 24 h, 100 µM", "setting": "[3]", "value": 1.57}]}, {"smiles": "[2H]C([2H])(Cc1ccc(OCc2cccc(-c3c(C)noc3C)c2)cc1F)C(=O)O", "values": [{"measurement": "EC50", "setting": "[2]", "value": 45.7, "unit": "nM"}]}, {"smiles": "Cc1ccc(-c2c(C)noc2C)cc1COc1ccc2c(c1)OCC2CC(=O)O", "note": "(stereo unspecified)", "values": [{"measurement": "EC50", "setting": "[2]", "value": 53.7, "unit": "nM"}, {"measurement": "logD at 24 h, 100 µM", "setting": "[3]", "value": 2.07}]}]}
